The IC50 is the concentration at which inhibition is half-maximal.

Activity calls are given as the source filed them. No cut-off for these calls is given here.

This note sets out measurements from ChEMBL document CHEMBL6074625, “Thiazolidine-2,4-dione hybrids as dual alpha-amylase and alpha-glucosidase inhibitors: design, synthesis, in vitro and in vivo anti-diabetic evaluation” (RSC Med Chem, 2024).

A short description of series [1]: Inhibition of porcine pancreatic alpha-amylase using starch as substrate preincubated for 10 min followed by substrate addition and measured after 20 min by absorbance based analysis. Also noted: species or system Sus scrofa. The gist of the method: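 Porcine α-amylase (1 U mL⁻¹) pre-incubated with compound 10 min at 25 °C in phosphate buffer pH 6.8. 1% starch added, then 15 min at 37.5 ± 2 °C. Quenched with DNS reagent, heated 70 °C 20 min, diluted with buffer, A540 read, in triplicate. Final concentrations 100–1 μM from DMSO dilutions; IC50 from a linear fit of % inhibition at y = 50.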

Series [2] deals with PANC-1. Kind of series: Cytotoxicity against human PANC-1 cells assessed as inhibition of cell viability at upto 100 uM incubated for 24 hrs by MTT assay. The format is toxicity, cell-based. The settings on record: panc-1, 24 h. The gist of the method: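 PANC-1 cells seeded at 9 × 10³ per well, triplicate, 24 h at 37 °C, 5% CO₂. Treated with 5, 10, 20, 40, 60, 80 and 100 μM for another day. MTT (5 mg mL⁻¹ stock) 3 h at 37 °C, plates centrifuged, formazan dissolved in DMSO 30 min dark, A570. Viability compared by one-way ANOVA with Tukey test.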

For the next series, the system named is INS1. Kind of series: Cytotoxicity against rat INS1 cells assessed as inhibition of cell viability at upto 100 uM incubated for 24 hrs by MTT assay. The format is toxicity, cell-based. The settings on record: ins1, 24 h. In outline:
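INS-1 MTT run as for PANC-1: 20 × 10³ cells per well in triplicate, 24 h at 37 °C/5% CO₂, then 5–100 μM (7 levels) for another day. MTT (5 mg mL⁻¹ stock) 3 h, centrifugation, DMSO solubilisation 30 min in dark, absorbance at 570 nm.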
For orientation: Tetrazolium assays rely on reduction of a dye to a coloured formazan, in cell work by metabolically active cells.

For series [3], the system named is PANC-1. Kind of series: Antioxidant activity in human PANC-1 cells assessed as decrease in high glucose induced ROS production by measuring minimum fractional index at 5 uM incubated for 24 hrs by DCFDA-staining based flow cytometry analysis. The format is functional. The gist of the method: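 PANC-1 cells (1 × 10⁵/well) grown 24 h at 37 °C, 5% CO₂, then pre-treated 1 h with 5 μM compound. Exposed to glucose (stated 10 μM) for 23 h. Stained with 10 μM DCFH-DA for 30 min at 37 °C, rinsed, and ROS read by flow cytometry as DCFDA/FITC mean fluorescence intensity.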
Background: In flow cytometry, cells or beads pass a laser one at a time.

For series [4], the system named is Rattus norvegicus. The series can be described thus: Antioxidant activity in fasted STZ-induced diabetic Wistar rat model assessed as decrease in high glucose induced ROS production in pancreas by measuring minimum fractional index at 10 mg/kg, po administration for 21 days and measured on day 35. The settings on record: time 35 day. The series is classed as functional. In outline: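 Rat pancreas mashed through a 70 μm strainer in FACS buffer. Processed by centrifugation (300 × g and 800 × g, 21 °C), 42% Percoll and 5 min RBC lysis. Cells washed, stained with DCFH-DA, and ROS read on a flow cytometer.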

Series [5] relates to PANC-1. Kind of series: Inhibition of high glucose induced alpha-amylase expressed in human PANC-1 cells assessed as decrease alpha-glucosidase level by measuring minimum fractional index incubated for 23 hrs and measured after 24 hrs by flow cytometric analysis. The format is functional, cell-based.
Series [6] is filed under the species Rattus norvegicus. Kind of series: Anti-diabetic activity in high glucose induced alpha-amylase expression in fasted STZ-induced diabetic Wistar rat model assessed as alpha-glucosidase level in pancreas by measuring minimum fractional index incubated for 23 hrs and measured after 24 hrs by flow cytometric analysis (reference value: 3063 + 149.2). The series is classed as functional.

For series [7], the species on record is Rattus norvegicus. The series can be described thus: Anti-diabetic activity in high glucose induced alpha-amylase expression in fasted STZ-induced diabetic Wistar rat model assessed as alpha-amylase level in pancreas by measuring minimum fractional index incubated for 23 hrs and measured after 24 hrs by flow cytometric analysis (reference value: 2590 + 199.74). The format is functional.

For series [8], the system named is Rattus norvegicus. The series can be described thus: Anti-diabetic activity against in streptozotocin-induced diabetic Wistar rat model assessed as reduction in blood glucose level at 10 mg/kg, po administered as single dose and measured upto 120 min by oral glucose tolerance test. The format is functional, organism-based. The gist of the method:
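Wistar rats fasted 16 h, given a single oral 10 mg kg⁻¹ dose, then oral glucose 2 g kg⁻¹ immediately. Blood glucose taken by tail puncture with a glucometer at 0, 15, 30, 60, 90 and 120 min. Groups compared by ANOVA.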

A short description of series [9]: Toxicity against STZ-induced diabetic Wistar rat model assessed as body weight loss at 10 mg/kg, po measured on day 14. The series is classed as organism-based. The settings on record: in vivo, 336 h, time 14 day. In outline: (§1)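 STZ given on day 1; oral treatment started day 14, with vehicle 0.5% CMC in controls. Six groups: normal, vehicle, STZ, STZ + two test compounds, STZ + pioglitazone. Blood glucose (tail puncture, glucometer) and body weight recorded on days 1, 4, 14 and 35. One-way ANOVA.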

Series [10] deals with Rattus norvegicus. The series can be described thus: Antidiabetic activity against streptozotocin-induced Wistar rat assessed as increase in serum amylase level at 10 mg/kg, po administered for 21 days measured on day 35 by ELISA analysis. The series is classed as functional, organism-based. The settings on record: time 35.0 day. In outline:
(§2)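 STZ-diabetic Wistar rats in six groups (normal, vehicle 0.5% CMC oral, STZ, STZ + test compounds, STZ + pioglitazone); oral treatment started day 14 after STZ on day 1. Markers measured in serum, pancreatic homogenate or whole blood, as named in each line. Groups compared by one-way ANOVA.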

In series [11] the test system is Rattus norvegicus. The series can be described thus: Antidiabetic activity against streptozotocin-induced Wistar rat assessed as increase BUN level in serum at 10 mg/kg, po administered for 21 days measured on day 35. The format is functional, organism-based. The settings on record: time 35.0 day. In outline:
as §2

Series [12] has as its system Rattus norvegicus. The series can be described thus: Antidiabetic activity against streptozotocin-induced Wistar rat assessed as change in uric acid level at 10 mg/kg, po administered for 21 days measured on day 35. The series is classed as functional, organism-based. The settings on record: time 35.0 day. The gist of the method:
as §2

Series [13] deals with Rattus norvegicus. The series can be described thus: Antidiabetic activity against streptozotocin-induced Wistar rat assessed as increase creatinine level in serum at 10 mg/kg, po administered for 21 days measured on day 35. The settings on record: time 35.0 day. The format is functional, organism-based. The gist of the method:
as §2

The test system of series [14] is Rattus norvegicus. Kind of series: Antidiabetic activity against streptozotocin-induced Wistar rat assessed as increase in serum SGOT level at 10 mg/kg, po administered for 21 days measured on day 35. The series is classed as functional, organism-based. The settings on record: time 35.0 day. In outline: as §2
The test system of series [15] is Rattus norvegicus. Kind of series: Antidiabetic activity against streptozotocin-induced Wistar rat assessed as increase in serum SGPT level at 10 mg/kg, po administered for 21 days measured on day 35. The series is classed as functional, organism-based. The settings on record: time 35.0 day. The gist of the method: as §2
Series [16] deals with Rattus norvegicus. Kind of series: Antidiabetic activity against STZ-induced oxidative stress in Wistar rats model assessed as reduction malondialdehyde level in pancreatic tissue at 10 mg/kg, po administered for 21 days measured on day 35. The format is functional, organism-based. The settings on record: time 35.0 day. The gist of the method:
as §2

For series [17], the species on record is Rattus norvegicus. Kind of series: Anti-diabetic activity against STZ-induced diabetic Wistar rat model assessed as increase increase in number of basophils level. The series is classed as functional, organism-based. In outline: as §2
Series [18] is filed under the species Rattus norvegicus. The series can be described thus: Anti-diabetic activity against STZ-induced diabetic Wistar rat model assessed as increase increase in number of eosinophils level. The series is classed as functional, organism-based. In outline:
as §2

Series [19] is filed under the species Rattus norvegicus. The series can be described thus: Anti-diabetic activity against STZ-induced diabetic Wistar rat model assessed as increase increase in number of lymphocytes level. The format is functional, organism-based. The gist of the method:
as §2

The species named for series [20] is Rattus norvegicus. Kind of series: Anti-diabetic activity against STZ-induced diabetic Wistar rat model assessed as increase increase in number of monocytes level. The format is functional, organism-based. In outline: as §2
The species entered for series [21] is Rattus norvegicus. Kind of series: Anti-diabetic activity against STZ-induced diabetic Wistar rat model assessed as increase increase in number of white blood cell count level. The series is classed as functional, organism-based. The gist of the method:
as §2

Series [22] concerns Rattus norvegicus. The series can be described thus: Anti-diabetic activity against in streptozotocin-induced diabetic Wistar rat model assessed as reduction in blood glucose level at 10 mg/kg, po administered for 21 days measured on day 35 by tail puncture method. The series is classed as functional, organism-based. The settings on record: time 35.0 day. The gist of the method:
as §1

The subject of series [23] is Rattus norvegicus. The series can be described thus: Antidiabetic activity against streptozotocin-induced Wistar rat assessed as reduction in serum ALP level at 10 mg/kg, po administered for 21 days measured on day 35. The settings on record: time 35.0 day.

Regarding `C#CCOc1ccc(/C=C2\SC(=O)N(Cc3cccc([N+](=O)[O-])c3)C2=O)cc1OCC`, the IC50 in series [1] turned out to be 9.2 µM. The Activity entry in the series with PANC-1 [2] is “Non-toxic”; in the series with INS1 it was “Non-toxic”; in the series on PANC-1 [5] it was “Dose-dependent-effect”; in series [9], “Toxic”. In addition, the results for the Activity_index with PANC-1 [3] and with Rattus norvegicus [4] were 85.2 and 164, respectively. Besides, the values for the Activity index in the series filed under Rattus norvegicus [6] and in the series listed under Rattus norvegicus [7] were 2540 and 2250, respectively. For the same compound, the outcome with Rattus norvegicus [8], in the series on Rattus norvegicus [11], with Rattus norvegicus [12], in the series with Rattus norvegicus [13], with Rattus norvegicus [14] and with Rattus norvegicus [15] was Active. For the same compound, the outcome in the series with Rattus norvegicus [16], in the series filed under Rattus norvegicus [17], in the series filed under Rattus norvegicus [18], in the series listed under Rattus norvegicus [19], in the series filed under Rattus norvegicus [20] and in the series filed under Rattus norvegicus [21] was Active. For the same compound, the outcome with Rattus norvegicus [22] and in the series with Rattus norvegicus [23] was Active. The outcome in the series on Rattus norvegicus [10] was inactive.
Regarding `C=CCOc1ccc(/C=C2\SC(=O)N(Cc3cccc([N+](=O)[O-])c3)C2=O)cc1OCC`, the IC50 in [1] is 17.1 µM. Besides, the Activity entry in the series on PANC-1 [2] is “Non-toxic”; with INS1, “Non-toxic”; in the series with PANC-1 [5] it was “Dose-dependent-effect”; in series [9] it was “Toxic”. Also, the Activity_index in the series on PANC-1 [3] worked out at 97.6; with Rattus norvegicus [4] it was 674. The values for the Activity index in the series filed under Rattus norvegicus [6] and in the series filed under Rattus norvegicus [7] were 132 and 676, respectively. For the same compound, the outcome with Rattus norvegicus [8], in the series with Rattus norvegicus [11], in the series on Rattus norvegicus [12], in the series with Rattus norvegicus [13], in the series on Rattus norvegicus [14] and in the series with Rattus norvegicus [15] was Active. Besides, the outcome in the series with Rattus norvegicus [16], in the series listed under Rattus norvegicus [17], in the series filed under Rattus norvegicus [18], in the series filed under Rattus norvegicus [19], in the series filed under Rattus norvegicus [20] and in the series listed under Rattus norvegicus [21] was Active. Moreover, the result in the series on Rattus norvegicus [22] and in the series with Rattus norvegicus [23] was Active. The result with Rattus norvegicus [10] was inactive.
